What is called MIC is the lowest concentration found to suppress growth. A lower MIC goes with greater potency. One may read the ED50 as the dose at which the effect has come halfway, by size or by number of responders. The low end stands for an effect at a small dose, the high end for a need for a large dose.

In brackets after ≈: the same amount, converted by molar mass.

Experimental findings from ChEMBL document CHEMBL1125337, “Synthesis and antibacterial activity of a series of basic amides of teicoplanin and deglucoteicoplanin with polyamines” (J Med Chem, 1992) are described below.

Series [1] in a line: Association constant determined at pH 9; Value ranges from 5E4-7.5E4. The format is ADME.
Series [2] relates to Enterococcus faecalis. As to the kind of experiment: Minimum inhibitory concentration against Enterococcus faecalis ATCC 7080. The format is functional. The procedure, abridged: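 Microbroth dilution MIC (µg/mL), final inoculum 10^4 cfu/mL, incubated 24 h at 37 °C in air.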
The subject of series [3] is Escherichia coli. Nature of the series: Minimum inhibitory concentration against Escherichia coli L 47. The format is functional. The procedure, abridged: (§1)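 MIC (µg/mL) by microbroth dilution in Iso-Sensitest broth; final inoculum 10^4 cfu/mL; 24 h at 37 °C in air.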
Series [4] has as its system Proteus vulgaris. As to the kind of experiment: Minimum inhibitory concentration against Proteus vulgaris ATCC 881. The format is functional. The essentials: as §1
The test system of series [5] is Pseudomonas aeruginosa. As to the kind of experiment: Minimum inhibitory concentration against Pseudomonas aeruginosa ATCC 10145. The format is functional. The procedure, abridged: as §1
Series [6] concerns Staphylococcus aureus. Nature of the series: Minimum inhibitory concentration against Staphylococcus aureus L 165. It counts as functional. The essentials: as §1
The test system of series [7] is Streptococcus pyogenes. As to the kind of experiment: Efficacy of compound administered subcutaneously against Streptococcus pyogenes L 49 Septicemia in mouse. It counts as functional. Conditions: sc. The procedure, abridged: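 Mice were infected intraperitoneally with about 10^5 Strep. pyogenes L 49 cells, about 100 times the 50% lethal dose. Groups of 5–8 mice were treated once right after challenge, by the route stated in the line. ED50 (mg/kg) was derived from percentage survival at each dose on day 7 (Spearman-Kärber).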

Series [8] has as its system Streptococcus pyogenes. Nature of the series: Minimum inhibitory concentration of compound was determined against Streptococcus pyogenes L 49 in mouse. The format is functional.
The test system of series [9] is Staphylococcus epidermidis. Nature of the series: Minimum inhibitory concentration against Staphylococcus epidermidis ATCC 12228. The format is functional. The essentials:
as §1

The subject of series [10] is Streptococcus pneumoniae. As to the kind of experiment: Minimum inhibitory concentration against Streptococcus pneumoniae L 44. The format is functional. The essentials: (§2)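 MIC (µg/mL) by microbroth dilution in Todd-Hewitt broth, final inoculum 10^4 cfu/mL, incubated 24 h at 37 °C in air.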
Series [11] relates to Staphylococcus haemolyticus. As to the kind of experiment: Minimum inhibitory concentration against Staphylococcus haemolyticus L 602. It counts as functional. The procedure, abridged:
as §1

The test system of series [12] is Streptococcus pyogenes. As to the kind of experiment: Minimum inhibitory concentration against Streptococcus pyogenes L 49. The format is functional. The procedure, abridged:
as §2

Series [13] relates to Bacteroides fragilis. As to the kind of experiment: Minimum inhibitory concentration of compound was determined against Bacteroides fragilis L 1236. The format is functional. The procedure, abridged: (§3)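 Microbroth dilution MIC (µg/mL) in Wilkins-Chalgren broth, final inoculum 10^5 cfu/mL, incubated 48 h in an anaerobic chamber.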
Series [14] has as its system Bacteroides fragilis. As to the kind of experiment: Minimum inhibitory concentration of compound was determined against Bacteroides fragilis L 1010. It counts as functional. The procedure, abridged:
as §3

The test system of series [15] is Bacteroides fragilis. Nature of the series: Minimum inhibitory concentration of compound was determined against Bacteroides fragilis L 1011. It counts as functional. The procedure, abridged:
as §3

Series [16] has as its system Enterobacter cloacae. As to the kind of experiment: Minimum inhibitory concentration of compound was determined against Enterobacter cloacae L 1485. The format is functional. The procedure, abridged:
as §1

Series [17] has as its system Enterobacter cloacae. As to the kind of experiment: Minimum inhibitory concentration of compound was determined against Enterobacter cloacae L 1504. It counts as functional. The procedure, abridged: as §1
Series [18] concerns Escherichia coli. As to the kind of experiment: Minimum inhibitory concentration of compound was determined against Escherichia coli L 1153. It counts as functional. The essentials: as §1
Series [19] has as its system Escherichia coli. As to the kind of experiment: Minimum inhibitory concentration of compound was determined against Escherichia coli L 1347. It counts as functional. The procedure, abridged:
as §1

The subject of series [20] is Escherichia coli. As to the kind of experiment: Minimum inhibitory concentration of compound was determined against Escherichia coli L 1484. It counts as functional. The essentials:
as §1

The subject of series [21] is Escherichia coli. As to the kind of experiment: Minimum inhibitory concentration of compound was determined against Escherichia coli L 1513. The format is functional. The procedure, abridged: as §1
In series [22] the test system is Escherichia coli. Nature of the series: Minimum inhibitory concentration of compound was determined against Escherichia coli L 1536. It counts as functional. The essentials:
as §1

For series [23], the system named is Escherichia coli. As to the kind of experiment: Minimum inhibitory concentration of compound was determined against Escherichia coli L 1572. The format is functional. The essentials:
as §1

The test system of series [24] is Klebsiella pneumoniae. Nature of the series: Minimum inhibitory concentration of compound was determined against Klebsiella pneumoniae L 1481. The format is functional. The essentials: as §1
Series [25] relates to Klebsiella pneumoniae. As to the kind of experiment: Minimum inhibitory concentration of compound was determined against Klebsiella pneumoniae L 1499. It counts as functional. The essentials:
as §1

Series [26] relates to Proteus mirabilis. As to the kind of experiment: Minimum inhibitory concentration of compound was determined against Proteus mirabilis L 1157. The format is functional. The procedure, abridged: as §1
Series [27] relates to Proteus mirabilis. Nature of the series: Minimum inhibitory concentration of compound was determined against Proteus mirabilis L 1356. It counts as functional. The procedure, abridged: as §1
Series [28] relates to Proteus vulgaris. As to the kind of experiment: Minimum inhibitory concentration of compound was determined against Proteus vulgaris L 1539. The format is functional. The procedure, abridged:
as §1

Series [29] relates to Pseudomonas aeruginosa. As to the kind of experiment: Minimum inhibitory concentration of compound was determined against Pseudomonas aeruginosa L 1348. It counts as functional. The procedure, abridged:
as §1

The subject of series [30] is Pseudomonas aeruginosa. Nature of the series: Minimum inhibitory concentration of compound was determined against Pseudomonas aeruginosa L 1138. It counts as functional. The essentials: as §1
Series [31] concerns Pseudomonas aeruginosa. Nature of the series: Minimum inhibitory concentration of compound was determined against Pseudomonas aeruginosa L 1533. It counts as functional. The procedure, abridged: as §1
In series [32] the test system is Serratia marcescens. As to the kind of experiment: Minimum inhibitory concentration of compound was determined against Serratia marcescens L 1506. The format is functional. The essentials: as §1
Series [33] has as its system Salmonella typhimurium. Nature of the series: Minimum inhibitory concentration of compound was determined against Salmonella Typhimurium L 35. The format is functional, Salmonella enterica subsp. enterica serovar Typhimurium. Conditions: Salmonella enterica. The procedure, abridged: as §1
For series [34], the system named is Shigella sonnei. Nature of the series: Minimum inhibitory concentration of compound was determined against Shigella sonnei L 363. The format is functional. The procedure, abridged: as §1
For series [35], the system named is Shigella dysenteriae. As to the kind of experiment: Minimum inhibitory concentration of compound was determined against Shigella dysentariae L155. The format is functional.
For series [36], the system named is Serratia marcescens. Nature of the series: Minimum inhibitory concentration of compound was determined against Serratia marcescens L 1488. The format is functional. The procedure, abridged:
as §1

Series [37] has as its system Pseudomonas aeruginosa. Nature of the series: Minimum inhibitory concentration of compound was determined against Pseudomonas aeruginosa L 1498. It counts as functional. The essentials: as §1

`NCCCNCCCNC(=O)[C@H]1NC(=O)[C@H]2NC(=O)[C@H](NC(=O)[C@@H]3NC(=O)[C@H]4NC(=O)[C@@H](Cc5ccc(c(Cl)c5)Oc5cc3cc(c5O)Oc3ccc(cc3Cl)[C@H]2O)NC(=O)[C@H](N)c2ccc(O)c(c2)Oc2cc(O)cc4c2)c2ccc(O)c(c2)-c2c(O)cc(O)cc21` returned a Ka in series [1] of 50000 M⁻¹. Further, the MIC was 0.125 µg/mL (≈ 0.0953 µM) in series [2]; 1 µg/mL (≈ 0.762 µM) in [3]; 32 µg/mL (≈ 24.4 µM) in series [4]; 8 µg/mL (≈ 6.1 µM) in [5]; 0.063 µg/mL (≈ 0.048 µM) in series [6]; 0.13 µg/mL (≈ 0.0991 µM) in [8]. Besides, the minimal inhibitory concentration (MIC) in series [9] turned out to be 0.032 µg/mL (≈ 0.0244 µM); in [10] it was 0.125 µg/mL (≈ 0.0953 µM); in [11] it was 0.125 µg/mL (≈ 0.0953 µM); in series [12], 0.063 µg/mL (≈ 0.048 µM). This molecule registered a 50% effective dose (ED50) in series [7] of 1.65 mg/kg.
On to `CNCCCN(C)C(=O)[C@H]1NC(=O)[C@H]2NC(=O)[C@H](NC(=O)[C@@H]3NC(=O)[C@H]4NC(=O)[C@@H](Cc5ccc(c(Cl)c5)Oc5cc3cc(c5O)Oc3ccc(cc3Cl)[C@H]2O)NC(=O)[C@H](N)c2ccc(O)c(c2)Oc2cc(O)cc4c2)c2ccc(O)c(c2)-c2c(O)cc(O)cc21`, for which the MIC in [13] came to 64 µg/mL (≈ 49.9 µM); in [14], 32 µg/mL (≈ 24.9 µM); in series [15] it was 32 µg/mL (≈ 24.9 µM); in [16], 32 µg/mL (≈ 24.9 µM); in [17], 32 µg/mL (≈ 24.9 µM); in series [2], 0.125 µg/mL (≈ 0.0974 µM). Also, the MIC in series [18] turned out to be 4 µg/mL (≈ 3.12 µM); in series [19], 8 µg/mL (≈ 6.23 µM); in series [20], 16 µg/mL (≈ 12.5 µM); in series [21], 8 µg/mL (≈ 6.23 µM); in series [22] it was 8 µg/mL (≈ 6.23 µM); in [23] it was 8 µg/mL (≈ 6.23 µM). The MIC in series [3] is 2 µg/mL (≈ 1.56 µM); in series [24] it was 16 µg/mL (≈ 12.5 µM); in series [25], 32 µg/mL (≈ 24.9 µM); in [26], 64 µg/mL (≈ 49.9 µM); in series [27], 32 µg/mL (≈ 24.9 µM); in series [4] it was 32 µg/mL (≈ 24.9 µM). Besides, the minimal inhibitory concentration (MIC) in series [28] was 128 µg/mL (≈ 99.8 µM); in [29], 16 µg/mL (≈ 12.5 µM); in series [5] it was 16 µg/mL (≈ 12.5 µM); in series [30], 64 µg/mL (≈ 49.9 µM); in series [31], 128 µg/mL (≈ 99.8 µM); in [6] it was 0.063 µg/mL (≈ 0.0491 µM). In addition, the MIC in [32] stood at 32 µg/mL (≈ 24.9 µM); in series [33], 16 µg/mL (≈ 12.5 µM); in series [34], 8 µg/mL (≈ 6.23 µM); in series [8], 0.06 µg/mL (≈ 0.0468 µM); in series [35] it was 4 µg/mL (≈ 3.12 µM); in [9], 0.063 µg/mL (≈ 0.0491 µM). The minimum inhibitory concentration (MIC) in series [36] was found to be 16 µg/mL (≈ 12.5 µM); in [10], 0.125 µg/mL (≈ 0.0974 µM); in series [11], 0.063 µg/mL (≈ 0.0491 µM); in series [12], 0.063 µg/mL (≈ 0.0491 µM); in series [37], 128 µg/mL (≈ 99.8 µM). This molecule displayed a 50% effective dose (ED50) in [7] of 1.25 mg/kg.
